Drawing on paper PMC4141080 (FEBS Open Bio, 2014), this text covers Km for four molecules.

Assay type in all cases: biochemical, Aplysia kurodai
Holding throughout (conditions): standard assay 37 °C; pH of kinetics not told

In assay [1] the test system is ApAGL74 (74-kDa α-glucosidase). Nature of the assay: glucose release. The procedure, abridged:
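The α-glucosidase was purified chromatographically from the ammonium sulfate (0–60%) fraction of stomach-lumen digestive fluid of sea hare. Glucose liberated from substrate was quantified with a glucose oxidase-based kit.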

For assay [2], the system named is ApAGL86 (86-kDa α-glucosidase). In words: glucose release.
Assay [3] deals with ApAGL74 (74-kDa α-glucosidase). In words: fluorometric 4-methylumbelliferone release. The procedure, abridged: (§1)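 Each α-glucosidase was purified from sea hare digestive fluid. The fluid was squeezed from the stomach lumen, cut with 0–60% ammonium sulfate, then run through ion-exchange, phenyl-Sepharose, Sephacryl S-100 and Mono Q chromatography, with purity checked by SDS–PAGE. Substrate was 4-MU-α-glucoside. Released 4-methylumbelliferone was read fluorometrically (ex 365 nm, em 450 nm). One unit releases 1 μmol 4-methylumbelliferone/min at 37 °C.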

Assay [4] concerns ApAGL86 (86-kDa α-glucosidase). In words: fluorometric 4-methylumbelliferone release. The procedure, abridged: as §1

Broadly, the Km is the concentration of substrate that gives half-maximal velocity. Consider `OC[C@H]1O[C@H](OC[C@H]2OC(O)[C@H](O)[C@@H](O)[C@@H]2O)[C@H](O)[C@@H](O)[C@@H]1O` (stereo partly shown) [Isomaltose], for which the values for the Km in assay [1] and in assay [2] were 14.2 ± 0.9 mM and 16.5 ± 0.05 mM, respectively.
With `Cc1cc(=O)oc2cc(O[C@H]3O[C@H](CO)[C@@H](O)[C@H](O)[C@H]3O)ccc12` [4MU-α-glucoside], the figures for the Km in assay [3] and in assay [4] were 0.0479 ± 0.0106 mM and 0.412 ± 0.006 mM, respectively.
As for `OC[C@H]1O[C@H](O[C@H]2[C@H](O)[C@@H](O)C(O)O[C@@H]2CO)[C@H](O)[C@@H](O)[C@@H]1O` (stereo partly shown) [Maltose], in assay [1], the Km came out at 4.98 ± 0.06 mM.
Consider `OC[C@H]1O[C@@](CO)(O[C@H]2O[C@H](CO)[C@@H](O)[C@H](O)[C@H]2O)[C@@H](O)[C@@H]1O` [Sucrose], for which the Km in assay [1] turned out to be 31.7 ± 2.1 mM; in assay [2], 33.6 ± 1.55 mM.
